Each structure is given as a SMILES string. About 460 (18%) of roughly 2,500 compounds were called active. A selection follows. A number with no mark means an inactive call.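 Rule for the calls: active = mean activation above a cutoff of low control average plus 3 SD from the earlier screen (cut at about 12% in these data); inactive = the rest.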

The nature of the assay: IANBD-channel fluorescence artefacts in buffer – biochemical, artefact control for cardiac RTF calcium sensitizer project, confirmation (AID 504382). To be noted: IANBD fluorescence interference counterscreen, EC20 Ca2+, at 7.2 µM, stronger effect = higher value, scaled: EC20 calcium 0, EC100 calcium 100. In outline:
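Also added: EC20 calcium, 0.472 mM; dosing: single nominal 7.2 µM compound dose, 0.7% DMSO final; timing: 15 min, 25 °C; detection: fluorescence intensity, excitation 480 nm, emission 540 nm; replicates: each compound tested in triplicate wells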
Turning to `Cc1ccc(C)c(OCCN2C(=O)NC3(CCc4ccccc4C3)C2=O)c1` (stereo not drawn), the fluorescence artifact activation is 0.24%.

In the case of `C=CCNc1sc(C(=O)c2ccc(Br)s2)c(N)c1C#N`, the fluorescence artifact activation was 37% (active). For `CCOC(=O)C1CCCN(C(=O)c2cccc(S(=O)(=O)N3CC(C)OC(C)C3)c2)C1` (stereo not drawn), the fluorescence artifact activation is 0.05%. Next, `COC(=O)C1=COC(C)C2CN3CCc4c([nH]c5ccccc45)C3CC12` (stereo not drawn): 1.05%; `O=C(NCc1nnc(SCC(=O)N2CCCCCC2)o1)c1ccco1`: 8.13%. Next, `COc1ccc(-n2c(O)c(/C=N/NS(=O)(=O)c3ccc(C)cc3)c3ccccc3c2=O)cc1OC`: 12.8% (active). The same measure for `COc1ccc(NC(C)=O)cc1NC(=O)C1CCCN1C(=O)c1cccs1` (stereo not drawn): -0.02%. For `O=C(O)c1ccccc1-c1ccc(/C=C/c2cc(C(F)(F)F)[nH]c(=O)n2)o1`, the fluorescence artifact activation is 0.16%. `COc1cc(/C=C/c2sc3ccccc3[n+]2CCCS(=O)(=O)[O-])ccc1O`: the fluorescence artifact activation was 1.3%. Next, `CCOc1ccc(C(=O)NC2CCN(C(=O)Nc3ccccc3OC)CC2)cc1`: -0.03%. The same measure for `Brc1ccc2[nH]c3nc(SCCN4CCOCC4)nnc3c2c1`: 0.16%; for `CSc1nnnn1-c1c(C)cc(C)cc1C`: 0.04%; for `O=C(Nc1ccccc1)NC1CS(=O)(=O)CC1O` (stereo not drawn): 32.8% (active). Next, `Cc1c(Br)c(C(=O)N2CCc3ccccc32)nn1C`: 0.13%; `COC(=O)CCN(C(=O)c1ccc([N+](=O)[O-])cc1)c1ccccn1`: 4.76%.

As to `c1ccc2c(c1)CCCN2Cc1nnnn1CC1CCCO1` (stereo not drawn), the fluorescence artifact activation was 0.36%. The same measure for `O=C(O)C1CC(O)CN1C(=O)c1ccco1` (stereo not drawn): 0.06%. Next, `CCN1C(=O)[C@@H]2[C@@H](c3ccc(-c4cccc(Cl)c4)cc3)N3CCC[C@@]3(C(=O)OC)[C@@H]2C1=O`: 0.02%; `CN(C)c1ccc(C2C=C(c3ccc(Cl)cc3OC(F)F)Nc3ncnn32)cc1` (stereo not drawn): 28.8% (active); `COc1ccccc1/C=[N+](\[O-])C1SC(=S)N(C)C1(C)C` (stereo not drawn): 0.01%. Next, `N#C/C(=C\c1ccc(N2CCOCC2)o1)C(=O)NC1CCCCC1`: 10.5%.

`Cc1ccc(N2C(=O)c3cccc4c(N)ccc(c34)C2=O)c2cccnc12`: the fluorescence artifact activation is 0.51%. Take `Cc1ccc(C2NC(=O)c3c(sc4c3CCN(C)C4)N2)s1` (stereo not drawn): the fluorescence artifact activation is 0%.

As for `COc1cccc2c1C(=O)c1c(O)c3c(c(O)c1C2=O)C[C@@](O)(C(=O)CO)C[C@@H]3O[C@H]1C[C@H](N)[C@H](O)[C@H](C)O1`, the fluorescence artifact activation was -0.07%. As for `CN(C)c1ccc(/C=C2\C(=N)N3N=C(CC(=O)N4CCCCC4)SC3=NC2=O)cc1`, the fluorescence artifact activation was 11.2%. Next, `CN(C(=O)C1CCC1C(=O)O)c1nc(-c2ccc(Cl)s2)cs1` (stereo not drawn): 21.3% (active); `Cc1ccc(C)c(N2CCN(C(=O)c3cc4ccccn4n3)CC2)c1`: 4.58%. Next, `Nc1nc(NCc2ccco2)nc(N2CCCCCC2)c1[N+](=O)[O-]`: 1.86%. The same measure for `CN1C/C(=C\c2ccc(N3CCOCC3)cc2)C(=O)/C(=C/c2ccc(N3CCOCC3)cc2)C1`: 0.12%. `CCC(=Cc1ccccc1OC)c1ccncc1`: the fluorescence artifact activation is 3.06%. As to `Cc1cc(C)c(C#N)c(Sc2nnnn2-c2ccccc2)n1`, the fluorescence artifact activation is 11.6%. Next, `COc1ccc(Cl)cc1NC(=O)CN(C)C(=O)c1ccc(N2CCCCCC2)c([N+](=O)[O-])c1`: 21.3% (active); `COC(=O)C1=C(CSc2nc3c(cc2C#N)CN(C)CC3)OC(N)=C(C#N)C1c1ccc(F)cc1` (stereo not drawn): -0.02%; `C=CCOc1ccc(C2OC34CCCCC3C(C#N)(C#N)C2(C#N)C(=N)O4)cc1` (stereo not drawn): 0.84%. The same measure for `O=C(c1ccccc1)c1ccncc1`: 0.03%; for `COc1ccc(/C=N/Nc2ncc(C(F)(F)F)cc2Cl)cc1OC`: -0.02%; for `O=C(CCc1nc2sc3c(c2c(=O)[nH]1)CCCC3)Nc1ccccc1Cl`: 31.9% (active). `COc1cccc(/C=N/Nc2nnc3c(n2)[nH]c2ccccc23)c1OC`: the fluorescence artifact activation is 0.23%. The same measure for `CCOc1ccc(Nc2nc(N)c([N+](=O)[O-])c(NCc3ccccc3)n2)cc1`: 0.09%.

For `COC(=O)C1=NN(C(=O)c2ccc(Br)cc2)C(O)(C(C)(C)C)C1` (stereo not drawn), the fluorescence artifact activation is 1.09%.

On to `O=C(COC(=O)Cn1cnc2ccccc21)Nc1cccc2c1C(=O)c1ccccc1C2=O`, for which the fluorescence artifact activation is 5.29%. `CCOc1ccccc1C1C(C#N)=C(N)SC(N)=C1C#N`: the fluorescence artifact activation was 0.08%. With `COc1ccc(OC)c(/C=C/c2nc3ccccc3[nH]c2=O)c1`, the fluorescence artifact activation was 0.12%.

For `CCCC(=O)NCCCc1nc2ccccc2n1C`, the fluorescence artifact activation was 43.2% (active).

For `CC1C2(C)OC(=N)C(C#N)(C(C)O2)C1(C#N)C#N` (stereo not drawn), the fluorescence artifact activation is 0.64%. Next, `CCOc1ccc(CN2CCN(C/C=C/c3ccc(OC)cc3)CC2CCO)cc1` (stereo not drawn): 0.09%. Next, `N#C/C(=C\c1ccc(-c2ccccc2C(=O)O)o1)c1nc2ccccc2[nH]1`: 1.15%; `COc1ccccc1NC(=O)/C=C/C(=O)O`: 0.29%; `N#C/C(=C\c1ccc(N2CCCCC2)o1)C(=O)Nc1cccc(Br)c1`: 1.73%. Take `CSc1nc(C)nc(N/C=C(\C#N)S(=O)(=O)c2ccccc2Cl)n1`: the fluorescence artifact activation is 0.27%. Next, `O=C(CSc1nncc2ccccc12)Nc1ccc(F)cc1`: 51.6% (active). Regarding `COc1ccc(-n2c(C)cc(/C=C3\SC(=S)N(Cc4ccco4)C3=O)c2C)cc1`, the fluorescence artifact activation was 91.9% (active). Next, `Nc1ccc(-c2c3ccc(=O)cc-3oc3cc(O)ccc23)cc1C(=O)O`: -0.02%. Next, `Cc1ccc(NC(=O)O/N=C/c2ccc(F)cc2)cc1`: 0.14%; `COC(=O)c1ccc(S(=O)(=O)N(CCO)Cc2ccccc2)n1C`: -0.01%; `O=C1/C(=C/c2cccnc2)SC(=S)N1N1CCOCC1`: 0.1%. For the compound `CSC(=NCc1ccco1)NC#N`, the fluorescence artifact activation was 0.12%. Turning to `Nc1ccc2c3c(cccc13)-c1ccccc1-2`, the fluorescence artifact activation is 0.02%.

(Values after PubChem BioAssay AID504382 (The Scripps Research Institute Molecular Screening Center, 2011).)
